Columns and labels:
Rattus norvegicus [1] = experiment: Distribution of the radio labelled compound in frontal cortex of rat brain after intravenous administration in absence of blocker after 60 min; type: ADME, organism-based; conditions: in vivo, 1 h
How it was run: (§1)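 Male Sprague–Dawley rats (200–250 g) under ketamine/xylazine anaesthesia with tail-vein cannulas. Blocker or none given 15 min before ~20 μCi [123I] tracer iv in 0.2 mL 10% ethanol/saline; blocker dose 4 mg/kg.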

Rattus norvegicus [2] = experiment: Distribution in rest of rat brain after intravenous administration by using [123I]ZIET after 120 min; type: ADME, organism-based; conditions: in vivo, 2 h
How it was run: (§2)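 Male Sprague–Dawley rats (200–250 g), fed ad libitum, given ~20 μCi radiotracer iv via tail-vein cannula in 0.2 mL 10% ethanol/saline under ketamine/xylazine im anesthesia. Killed at 5, 30, 60 or 120 min (n = 5; n = 4 at 120 min). Brain regions dissected, weighed, gamma-counted with dose standards, decay-corrected; mean %ID/g ± SE.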

Rattus norvegicus [3] = experiment: Distribution of the radio labelled compound in hippocampus of rat brain after intravenous administration in absence of blocker after 60 min; type: ADME, organism-based; conditions: in vivo, 1 h; how it was run: as §1
Rattus norvegicus [4] = experiment: Distribution in thyroid of rat brain after intravenous administration by using [123I]ZIET after 120 min; type: ADME, organism-based, Thyroid gland; conditions: in vivo, 2 h; how it was run: as §2
Rattus norvegicus [5] = experiment: Distribution of the radio labelled compound in hippocampus of rat brain after intravenous administration in presence of reboxetine after 60 min; type: ADME, organism-based; conditions: in vivo, 1 h; how it was run: as §1
[6] = Ratio of radioactivity in hypothalamus of rat brain to that of rat cerebellum after intravenous administration after 5 min; type: functional
How it was run: (§3)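 Male Sprague–Dawley rats (200–250 g) given ~20 μCi [123I] tracer iv in 0.2 mL 10% ethanol/saline under ketamine/xylazine; killed at 5, 30, 60, 120 min (n = 5; n = 4 at 120 min). Brain regions dissected, gamma counted, decay-corrected to %ID/g; regional uptake divided by cerebellum.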

[7] = Ratio of radioactivity in brainstem of rat brain to that of rat cerebellum after intravenous administration after 30 min; type: functional; how it was run: as §3
[8] = Ratio of radioactivity in occipital cortex of rat brain to that of rat cerebellum after intravenous administration after 120 min; type: functional; how it was run: as §3
Rattus norvegicus [9] = experiment: Distribution in occipital cortex of rat brain after intravenous administration by using [123I]ZIET after 120 min; type: ADME, organism-based; conditions: in vivo, 2 h; how it was run: as §2
Rattus norvegicus [10] = experiment: Distribution of the radio labelled compound in blood of rat brain after intravenous administration in presence of RTI-113 after 60 min; type: ADME, organism-based; conditions: in vivo, 1 h
How it was run: (§4)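 Male Sprague–Dawley rats (200–250 g), ketamine/xylazine anesthesia, tail-vein cannula. Blocker (4 mg/kg) or nothing given 15 min before iv [123I]ZIET in 10% ethanol/saline. Killed 60 min post-tracer.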

Rattus norvegicus [11] = experiment: Distribution of the radio labelled compound in thyroid of rat brain after intravenous administration in presence of citalopram after 60 min; type: ADME, organism-based, Thyroid gland; conditions: in vivo, 1 h; how it was run: as §1
Rattus norvegicus [12] = experiment: Distribution of the radio labelled compound in hypothalamus of rat brain after intravenous administration in presence of RTI-113 after 60 min; type: ADME, organism-based; conditions: in vivo, 1 h; how it was run: as §1
Rattus norvegicus [13] = experiment: Distribution in occipital cortex of rat brain after intravenous administration by using [123I]ZIET after 60 min; type: ADME, organism-based; conditions: in vivo, 1 h; how it was run: as §2
Rattus norvegicus [14] = experiment: Distribution of the radio labelled compound in striatum of rat brain after intravenous administration in absence of blocker after 60 min; type: ADME, organism-based; conditions: in vivo, 1 h; how it was run: as §1
Rattus norvegicus [15] = experiment: Distribution of the radio labelled compound in hypothalamus of rat brain after intravenous administration in absence of blocker after 60 min; type: ADME, organism-based; conditions: in vivo, 1 h; how it was run: as §1
Rattus norvegicus [16] = experiment: Distribution of the radio labelled compound in rest of rat brain after intravenous administration in presence of RTI-113 after 60 min; type: ADME, organism-based; conditions: in vivo, 1 h; how it was run: as §1
[17] = Ratio of radioactivity in striatum of rat brain to that of rat cerebellum after intravenous administration after 120 min; type: functional; how it was run: as §3
Rattus norvegicus [18] = experiment: Distribution in cerebellum of rat brain after intravenous administration by using [123I]ZIET after 5 min; type: ADME, organism-based; conditions: in vivo; how it was run: as §2
Rattus norvegicus [19] = experiment: Distribution in occipital cortex of rat brain after intravenous administration by using [123I]ZIET after 30 min; type: ADME, organism-based; conditions: in vivo, 0.5 h; how it was run: as §2
[20] = Ratio of radioactivity in hypothalamus of rat brain to that of rat cerebellum after intravenous administration after 30 min; type: functional; how it was run: as §3
Rattus norvegicus [21] = experiment: Distribution of the radio labelled compound in occipital cortex of rat brain after intravenous administration in presence of reboxetine after 60 min; type: ADME, organism-based; conditions: in vivo, 1 h; how it was run: as §1
Rattus norvegicus [22] = experiment: Distribution of the radio labelled compound in frontal cortex of rat brain after intravenous administration in presence of citalopram after 60 min; type: ADME, organism-based; conditions: in vivo, 1 h; how it was run: as §1
[23] = Ratio of radioactivity in rest of rat brain to that of rat cerebellum after intravenous administration after 60 min; type: functional; how it was run: as §3
Rattus norvegicus [24] = experiment: Distribution of the radio labelled compound in rest of rat brain after intravenous administration in absence of blocker after 60 min; type: ADME, organism-based; conditions: in vivo, 1 h; how it was run: as §1
[25] = Ratio of radioactivity in hippocampus of rat brain to that of rat cerebellum after intravenous administration after 30 min; type: functional; how it was run: as §3
Rattus norvegicus [26] = experiment: Distribution in thyroid of rat brain after intravenous administration by using [123I]ZIET after 60 min; type: ADME, organism-based, Thyroid gland; conditions: in vivo, 1 h; how it was run: as §2
Rattus norvegicus [27] = experiment: Distribution of the radio labelled compound in blood of rat brain after intravenous administration in presence of reboxetine after 60 min; type: ADME, organism-based; conditions: in vivo, 1 h; how it was run: as §4
Rattus norvegicus [28] = experiment: Distribution in rest of rat brain after intravenous administration by using [123I]ZIET after 5 min; type: ADME, organism-based; conditions: in vivo; how it was run: as §2
Rattus norvegicus [29] = experiment: Distribution in hypothalamus of rat brain after intravenous administration by using [123I]ZIET after 120 min; type: ADME, organism-based; conditions: in vivo, 2 h; how it was run: as §2
Rattus norvegicus [30] = experiment: Distribution of the radio labelled compound in cerebellum of rat brain after intravenous administration in presence of reboxetine after 60 min; type: ADME, organism-based; conditions: in vivo, 1 h; how it was run: as §1
[31] = Ratio of radioactivity in hypothalamus of rat brain to that of rat cerebellum after intravenous administration after 60 min; type: functional; how it was run: as §3
[32] = Ratio of radioactivity in hippocampus of rat brain to that of rat cerebellum after intravenous administration after 60 min; type: functional; how it was run: as §3
Rattus norvegicus [33] = experiment: Distribution in frontal cortex of rat brain after intravenous administration by using [123I]ZIET after 120 min; type: ADME, organism-based; conditions: in vivo, 2 h; how it was run: as §2
[34] = Ratio of radioactivity in rest of rat brain to that of rat cerebellum after intravenous administration after 5 min; type: functional; how it was run: as §3
Rattus norvegicus [35] = experiment: Distribution of the radio labelled compound in blood of rat brain after intravenous administration in presence of citalopram after 60 min; type: ADME, organism-based; conditions: in vivo, 1 h; how it was run: as §4
Rattus norvegicus [36] = experiment: Distribution of the radio labelled compound in frontal cortex of rat brain after intravenous administration in presence of RTI-113 after 60 min; type: ADME, organism-based; conditions: in vivo, 1 h; how it was run: as §1
Rattus norvegicus [37] = experiment: Distribution of the radio labelled compound in occipital cortex of rat brain after intravenous administration in presence of citalopram after 60 min; type: ADME, organism-based; conditions: in vivo, 1 h; how it was run: as §1
Rattus norvegicus [38] = experiment: Distribution of the radio labelled compound in rest of rat brain after intravenous administration in presence of citalopram after 60 min; type: ADME, organism-based; conditions: in vivo, 1 h; how it was run: as §1
Rattus norvegicus [39] = experiment: Distribution in striatum of rat brain after intravenous administration by using [123I]-ZIET after 5 min; type: ADME, organism-based; conditions: in vivo; how it was run: as §2
Rattus norvegicus [40] = experiment: Distribution of the radio labelled compound in striatum of rat brain after intravenous administration in presence of citalopram after 60 min; type: ADME, organism-based; conditions: in vivo, 1 h; how it was run: as §1
[41] = Ratio of radioactivity in brainstem of rat brain to that of rat cerebellum after intravenous administration after 5 min; type: functional; how it was run: as §3
[42] = Ratio of radioactivity in rest of rat brain to that of rat cerebellum after intravenous administration after 120 min; type: functional; how it was run: as §3
Rattus norvegicus [43] = experiment: Distribution in hypothalamus of rat brain after intravenous administration by using [123I]ZIET after 30 min; type: ADME, organism-based; conditions: in vivo, 0.5 h; how it was run: as §2
Rattus norvegicus [44] = experiment: Distribution in cerebellum of rat brain after intravenous administration by using [123I]ZIET after 30 min; type: ADME, organism-based; conditions: in vivo, 0.5 h; how it was run: as §2

COC(=O)C1C(c2ccc(/C=C\[123I])cc2)CC2CCC1N2C (centres undefined)
Activity (Rattus norvegicus [1]): 0.53
Activity (Rattus norvegicus [2]): 0.39
Activity (Rattus norvegicus [3]): 0.4
Activity (Rattus norvegicus [4]): 2.12
Activity (Rattus norvegicus [5]): 0.41
Ratio [6]: 1.1
Ratio [7]: 1.5
Ratio [8]: 3
Activity (Rattus norvegicus [9]): 0.42
Activity (Rattus norvegicus [10]): 0.24
Activity (Rattus norvegicus [11]): 0.93
Activity (Rattus norvegicus [12]): 0.55
Activity (Rattus norvegicus [13]): 0.63
Activity (Rattus norvegicus [14]): 0.42
Activity (Rattus norvegicus [15]): 0.42
Activity (Rattus norvegicus [16]): 0.36
Ratio [17]: 3.7
Activity (Rattus norvegicus [18]): 0.34
Activity (Rattus norvegicus [19]): 0.76
Ratio [20]: 1.6
Activity (Rattus norvegicus [21]): 0.42
Activity (Rattus norvegicus [22]): 0.21
Ratio [23]: 2
Activity (Rattus norvegicus [24]): 0.37
Ratio [25]: 1.7
Activity (Rattus norvegicus [26]): 1.11
Activity (Rattus norvegicus [27]): 0.26
Activity (Rattus norvegicus [28]): 0.38
Activity (Rattus norvegicus [29]): 0.6
Activity (Rattus norvegicus [30]): 0.15
Ratio [31]: 2.6
Ratio [32]: 2.3
Activity (Rattus norvegicus [33]): 0.48
Ratio [34]: 1.1
Activity (Rattus norvegicus [35]): 0.21
Activity (Rattus norvegicus [36]): 0.49
Activity (Rattus norvegicus [37]): 0.2
Activity (Rattus norvegicus [38]): 0.18
Activity (Rattus norvegicus [39]): 0.39
Activity (Rattus norvegicus [40]): 0.26
Ratio [41]: 1
Ratio [42]: 2.8
Activity (Rattus norvegicus [43]): 0.68
Activity (Rattus norvegicus [44]): 0.42

Reference: ChEMBL document CHEMBL1149321, “Synthesis, radiosynthesis, and biological evaluation of carbon-11 and iodine-123 labeled 2beta-carbomethoxy-3beta-[4'-((Z)-2-haloethenyl)phenyl]tropanes: candidate radioligands for in vivo imaging of the serotonin transporter” (J Med Chem, 2004)
